Screens (PubChem BioAssay)
This is a sample that favours compounds with a hit; in the whole collection about 2% have one here.
ASAP1 GAP inh: blocks human ASAP1-stimulated Arf1 GTP hydrolysis; hit rate 0.19% among 360,000; GDP FP detection; AID 624377; Q9ULH1; inhibition, % at 16.5 µM; in the data active means inhibition above about 25%
MBD2 DNA inh: MBD2-methylated oligo binding inhibition | Q9UBB5 | TR-FRET, MBD2 binding to methylated oligonucleotide | inhibition, % at 4.4 µM | hit rate 0.31% among 370,000 | AID 686964; in the data active means inhibition above about 13%
Target sequence (Q9UBB5 whole entry, looked up): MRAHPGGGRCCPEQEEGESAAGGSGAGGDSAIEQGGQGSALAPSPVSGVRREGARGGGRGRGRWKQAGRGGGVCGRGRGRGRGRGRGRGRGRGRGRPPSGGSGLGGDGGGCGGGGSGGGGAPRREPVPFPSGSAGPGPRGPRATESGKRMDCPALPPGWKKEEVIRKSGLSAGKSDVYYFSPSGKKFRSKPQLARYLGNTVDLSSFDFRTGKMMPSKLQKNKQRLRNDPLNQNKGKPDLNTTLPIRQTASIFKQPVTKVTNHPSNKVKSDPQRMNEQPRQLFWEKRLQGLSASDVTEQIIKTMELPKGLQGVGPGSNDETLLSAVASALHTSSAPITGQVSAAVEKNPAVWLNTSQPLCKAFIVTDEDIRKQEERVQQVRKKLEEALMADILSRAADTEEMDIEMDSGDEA
UHRF1 MBD2 ctr: blocks human UHRF1 binding to methylated DNA. Q96T88. UHRF1 binding to methylated oligo, TR-FRET. inhibition, % at 4.4 µM. hit rate 0.75% among 370,000;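 further: UHRF1 SRA domain binding a hemimethylated CpG hairpin DNA probe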
TDP2 inh: TDP2 (human) inhibition, absorbance primary screen. hit rate 0.34% among 370,000. inhibition, % at 12.8 µM. recombinant TDP2, T5PNP hydrolysis, p-nitrophenol absorbance 415 nm;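 active means inhibition above the mean of all tested compounds plus 3 SD, set per campaign, cut at about 25% in these data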
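Assay system: recombinant human TDP2 / Reagent: T5PNP substrate at 5 mM, a TopII-DNA adduct mimic / Measured by: epi absorbance from released p-nitrophenol / Evaluation: % inhibition relative to enzyme-containing and enzyme-free wells / Control set: enzyme-free and DMSO wells / Replicates: each compound tested once, singlicate / Schedule: enzyme reaction with compound for 2 h at 37 °C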
LEDGF integ inh: blocks HIV-1 LEDGF/p75-dependent DNA integration | TR-FRET IN-LEDGF/p75 DNA integration, Eu/Cy5 | inhibition, % at 3.7 µM | hit rate 0.64% among 370,000 | AID 743269;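 active means inhibition above the screen-wide mean plus 3 SD, cut at about 13% in these data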;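 further: signal is the Cy5 over europium emission ratio at 671 and 618 nm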
ARFGAP1 inhibitor: inhibits rat ARF GTPase activating protein 1 | Q62848 | Arfgap1-stimulated ARF1 GTP hydrolysis, GDP FP detection | inhibition, % at 16.5 µM | hit rate 0.26% among 360,000;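 active means inhibition above a per-plate limit, mean inhibition of low control wells plus 3 SD, cut at about 25% in these data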
Target sequence (Q62848 1-136 limits assumed): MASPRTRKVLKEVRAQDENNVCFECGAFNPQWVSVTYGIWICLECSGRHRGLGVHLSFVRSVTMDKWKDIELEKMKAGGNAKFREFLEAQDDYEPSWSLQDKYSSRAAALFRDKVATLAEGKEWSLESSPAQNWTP
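Assay system: purified rat His6-Arfgap1 residues 1-136 (GAP domain); Reagent: human Δ17 ARF1 bound to GTP; Dosing: 16.5 µM single point, 1.26% DMSO; Times: GTP hydrolysis reaction 2 h at 25 °C; Signal: FP, GDP Alexa 633 tracer displaced from anti-GDP antibody, 620/688 nm; Measure: % inhibition from polarization.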
UHRF1 ctr MBD2: inhibits human UHRF1 binding to methylated oligonucleotide, MBD2 counter-screen. shares compounds with MBD2 DNA inh. TR-FRET. inhibition, % at 4.4 µM. hit rate 25% among 1,000. AID 720530;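 further: UHRF1 SRA domain binding a labeled hemimethylated CpG hairpin DNA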
MBD2 confirm: MBD2-DBD methyl-DNA binding inhibition, TR-FRET confirmation | inhibition, % at 4.4 µM | TR-FRET MBD2-DBD binding to methylated oligonucleotide | shares compounds with MBD2 DNA inh | hit rate 26% among 1,000; in the data active means inhibition above about 14%
Each line names hits and unclear results; the compound was inactive in the other large screens (follow-up assays come after a bar, where shown); ! = not active in a repeat. Unless noted, no stated cut-off is given here; in the data, active means inhibition above about 21%; inactive means the rest.

CCOC(=O)[C@@]12CCCC=C1N(CCc1ccc(Cl)cc1)C(=O)[C@H]2CC(=O)N1CCN(C(=O)c2ccco2)CC1	none (no result: ASAP1 GAP inh, ARFGAP1 inhibitor)
Cc1ccc(-c2cc3nc(-c4ccco4)cc(N4CCN(Cc5ccoc5)CC4)n3n2)cc1	none (no result: ASAP1 GAP inh, ARFGAP1 inhibitor)
CCCCN(C(=O)c1cccc(-n2cccc2)c1)c1c(N)n(Cc2ccccc2)c(=O)[nH]c1=O	MBD2 DNA inh 17.6, UHRF1 MBD2 ctr 33.2 | UHRF1 ctr MBD2 43.1 | MBD2 confirm 34.6
CC(C)C[C@H]1CN(CCCC[C@H]2CNC(=O)C(=O)N2CCc2ccc(O)cc2)C(=O)C(=O)N1Cc1ccccc1	MBD2 DNA inh 13.2, UHRF1 MBD2 ctr 24.9 | UHRF1 ctr MBD2 inactive | MBD2 confirm inactive
NC(=O)C1=C[C@@H](c2csc3ccccc23)C[C@@H](OCCCCO)O1	MBD2 DNA inh 14.8 | UHRF1 ctr MBD2 inactive | MBD2 confirm inactive
CC1CCC2(CC1)CCC2NCc1ccc(Cl)cc1 (centres undefined)	none (no result: ASAP1 GAP inh, ARFGAP1 inhibitor)
Cc1ccc(-c2ccc(CCC(=O)O)n2Cc2ccco2)cc1	MBD2 DNA inh 88 | UHRF1 ctr MBD2 inactive | MBD2 confirm inactive
CCN(CC)C(=O)CC[C@@H]1CC[C@]2(CCCN(Cc3ccc(Cl)cc3)C2)O1	none (no result: ASAP1 GAP inh, ARFGAP1 inhibitor)
CCOC(=O)c1ccc(NC(=O)NC2CCN(CC(=O)NCc3ccc4c(c3)OCO4)CC2)cc1	MBD2 DNA inh 18.6 | UHRF1 ctr MBD2 inactive | MBD2 confirm inactive
COC(=O)c1nnn(-c2nonc2N)c1CN1CCCC1	MBD2 DNA inh 31 | UHRF1 ctr MBD2 inactive | MBD2 confirm inactive
O=C(NCC1CCN(C(=O)C(=O)c2cccs2)CC1)c1ccc2c(c1)CCO2	MBD2 DNA inh 18.6 | UHRF1 ctr MBD2 inactive | MBD2 confirm inactive
COc1ccc2c(c1OC)c(=O)n1c3ccc(OC(C)C(=O)NCCN4CCOCC4)cc3c3ccnc2c31 (centres undefined)	MBD2 DNA inh 36, UHRF1 MBD2 ctr 43 | UHRF1 ctr MBD2 52 | MBD2 confirm 50
CCN(CC(=O)Nc1ccc2c(c1)OCCO2)CC(=O)Nc1ccc(C)c(S(=O)(=O)N(C)C)c1	MBD2 DNA inh 19.9 | UHRF1 ctr MBD2 inactive | MBD2 confirm inactive
CCCc1nc2c3ccccc3ccn2c1Cc1ccc(OC)cc1C	MBD2 DNA inh 15.6, UHRF1 MBD2 ctr 26.0 | UHRF1 ctr MBD2 inactive | MBD2 confirm inactive
COCc1cccc(-c2cc(C(=O)OC)c3n(c2=O)CCC3)c1	none (no result: ASAP1 GAP inh, ARFGAP1 inhibitor)
CCOC(=O)CNC(=O)c1ccc(C#CC2(O)CCCCC2)cc1	none
Cc1nn(CCC(=O)NNC(=O)Nc2ccccc2)c(C)c1[N+](=O)[O-]	none (no result: ASAP1 GAP inh, ARFGAP1 inhibitor)
CN1CCN(C2CN(Cc3cn(Cc4cccc(C(F)(F)F)c4)nn3)S(=O)(=O)C2)CC1 (centres undefined)	none
O=C(O)c1cc(N2C(=O)CCC2=O)ccc1Cl	MBD2 DNA inh 15.1 | UHRF1 ctr MBD2 inactive | MBD2 confirm inactive
COc1ccc(Cn2ccc3ccc(-c4ccc5ccn(C(=O)C6CCC6)c5c4)cc32)cc1	none (no result: ASAP1 GAP inh, ARFGAP1 inhibitor)
COC(=O)c1ccc(NC(=O)Nc2ccc(F)cc2)cc1	none
Cc1nc2ccc(C(=O)Nc3ccccc3Cl)cc2s1	MBD2 DNA inh 20 | UHRF1 ctr MBD2 inactive | MBD2 confirm inactive
Cc1ccc(-c2nc3ccc(C)cn3c2CC2CCCCC2)cc1	MBD2 DNA inh 13.4, UHRF1 MBD2 ctr 21.7 | UHRF1 ctr MBD2 inactive | MBD2 confirm inactive
O=S1(=O)CC(N2CCN(CCO)CC2)CN1Cc1cn(Cc2ccc(C(F)(F)F)cc2)nn1 (centres undefined)	MBD2 DNA inh 14.2 | UHRF1 ctr MBD2 inactive | MBD2 confirm inactive
Cc1ccc(CNC(=O)c2ccc(CS(=O)(=O)c3ccccc3C)o2)cc1	MBD2 DNA inh 33 | UHRF1 ctr MBD2 inactive | MBD2 confirm inactive
COc1ccc(C)cc1NC(=O)c1ccc2c(c1)OCO2	none
C[C@H](NC(=O)c1cc2c(cn1)[nH]c1ccccc12)C(=O)O	MBD2 DNA inh 41.9 | UHRF1 ctr MBD2 inactive | MBD2 confirm inactive
COc1ccc(Cc2c(C3CCCCC3)nc3ccc(C)cn23)c(C)c1	MBD2 DNA inh 17.5, UHRF1 MBD2 ctr 25.1 | UHRF1 ctr MBD2 inactive | MBD2 confirm inactive
CCN(CC)CCn1c2ccccc2c2cnc(N)c(C#N)c21	MBD2 DNA inh 16.4 | UHRF1 ctr MBD2 21.2 | MBD2 confirm 32.7
CCCC(=O)Oc1ccc(N(C(=O)CCC)S(=O)(=O)c2cccc([N+](=O)[O-])c2)cc1	MBD2 DNA inh 17, UHRF1 MBD2 ctr 28 | UHRF1 ctr MBD2 inactive | MBD2 confirm inactive
CCOC(=O)c1[nH]c2ccc(OC)cc2c1NC(=O)c1ccc(OC)c(OC)c1	MBD2 DNA inh 15.2 | UHRF1 ctr MBD2 inactive | MBD2 confirm inactive
CCCCNC(=O)N1CCOCCOCCN(C(=O)NCCCC)CCOCCOCC1	none
CC(=O)Nc1ccc2nc(C)n(Cc3ccc(Cl)cc3)c(=O)c2c1	MBD2 DNA inh 15, UHRF1 MBD2 ctr 23 | UHRF1 ctr MBD2 inactive | MBD2 confirm inactive
Cc1ccccc1C(=O)N(C)[C@H]1C[C@H]2c3[nH]c4c(-c5ccccc5)cccc4c3CCN2C[C@H]1[C@H](C)O	none (no result: ASAP1 GAP inh, ARFGAP1 inhibitor)
Nc1ccc2nc3c(=O)n(CCc4ccccc4)c(=O)[nH]c3nc2c1	none
COC(=O)C1CN(C2CCCC2)CCS(=O)(=O)N1Cc1cn(Cc2ccc(OC)cc2)nn1 (centres undefined)	MBD2 DNA inh 16 (no result: ASAP1 GAP inh, ARFGAP1 inhibitor) | UHRF1 ctr MBD2 inactive | MBD2 confirm inactive
COC(=O)c1ccccc1NC(=O)CSc1nc(O)cc(=O)n1C1CCCC1	MBD2 DNA inh 13.4, UHRF1 MBD2 ctr 24.2 | UHRF1 ctr MBD2 inactive | MBD2 confirm inactive
COc1ccc(C2C(C(=O)N3CCN(c4ccccc4C)CC3)CC(=O)N2c2ccc(OC)cc2)cc1 (centres undefined)	none (no result: ASAP1 GAP inh, ARFGAP1 inhibitor)
CN(C)c1ccc(NC(=O)NC2CCCCN(Cc3cccc(Cl)c3)C2=O)cc1 (centres undefined)	none (no result: ASAP1 GAP inh, ARFGAP1 inhibitor)
C=C1CCC2C(C)(C)CCC[C@]2(C)[C@H]1CC1=C(O)C(=O)C(CO)=CC1=O (some centres undefined)	none (no result: ASAP1 GAP inh, ARFGAP1 inhibitor)
O=C(CCSc1nc(-c2ccco2)cc(C(F)(F)F)n1)NCc1ccccn1	MBD2 DNA inh 24.1 | UHRF1 ctr MBD2 inactive | MBD2 confirm inactive
CCCS(=O)(=O)c1c(S(=O)(=O)CCC)c2ccc(C(N)=O)cn2c1C(=O)c1ccc(F)cc1	none
COc1ccc(NS(=O)(=O)c2ccc(SC)cc2)c(OC)c1	MBD2 DNA inh 17.1, UHRF1 MBD2 ctr 23.0 | UHRF1 ctr MBD2 inactive | MBD2 confirm inactive
